Laboratory results taken from the M2OR odorant receptor database.

Key:
Settings in all cases: stereoisomer not certain
UniProt Q8VFP5 = molecular target: T1, UniProt Q8VFP5
T1 sequence (whole entry): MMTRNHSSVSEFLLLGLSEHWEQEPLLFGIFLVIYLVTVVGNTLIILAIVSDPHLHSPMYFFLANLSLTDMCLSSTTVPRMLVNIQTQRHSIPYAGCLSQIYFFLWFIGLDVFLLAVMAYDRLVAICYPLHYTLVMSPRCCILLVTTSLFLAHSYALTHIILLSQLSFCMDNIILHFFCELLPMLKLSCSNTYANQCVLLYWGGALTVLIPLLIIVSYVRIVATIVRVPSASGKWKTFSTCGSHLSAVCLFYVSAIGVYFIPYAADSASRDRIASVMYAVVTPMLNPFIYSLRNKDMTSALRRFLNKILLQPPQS
Method in brief: (§1)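 Each entry records the cell line, G-protein, co-transfected protein and tags used. Methods varied with the source, often transient luciferase assays in mammalian cell lines. A receptor–molecule pair is called responsive (active) if the original authors judged its signal statistically different from baseline and non-responsive (inactive) otherwise.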

UniProt Q8VG01 = molecular target: T2, UniProt Q8VG01
T2 sequence (whole entry): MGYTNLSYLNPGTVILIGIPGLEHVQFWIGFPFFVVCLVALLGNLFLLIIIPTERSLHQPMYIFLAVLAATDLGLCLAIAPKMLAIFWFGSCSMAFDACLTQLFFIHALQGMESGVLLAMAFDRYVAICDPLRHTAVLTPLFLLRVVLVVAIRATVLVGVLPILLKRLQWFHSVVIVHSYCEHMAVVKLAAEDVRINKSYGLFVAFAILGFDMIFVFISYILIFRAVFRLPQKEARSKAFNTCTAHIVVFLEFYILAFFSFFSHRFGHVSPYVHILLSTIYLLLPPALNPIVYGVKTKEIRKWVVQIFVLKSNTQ
Method in brief: as §1

UniProt Q8VG27 = molecular target: T3, UniProt Q8VG27
T3 sequence (whole entry): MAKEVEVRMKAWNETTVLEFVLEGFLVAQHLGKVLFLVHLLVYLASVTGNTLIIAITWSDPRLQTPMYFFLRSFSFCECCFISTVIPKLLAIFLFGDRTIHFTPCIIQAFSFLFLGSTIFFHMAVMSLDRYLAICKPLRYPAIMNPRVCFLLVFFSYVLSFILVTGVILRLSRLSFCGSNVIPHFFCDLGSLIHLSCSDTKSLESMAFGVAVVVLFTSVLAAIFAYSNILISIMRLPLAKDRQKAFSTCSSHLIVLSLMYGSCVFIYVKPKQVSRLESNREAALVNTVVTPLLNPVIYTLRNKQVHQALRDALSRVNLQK
Method in brief: as §1

UniProt Q8VG53 = molecular target: T4, UniProt Q8VG53
T4 sequence (whole entry): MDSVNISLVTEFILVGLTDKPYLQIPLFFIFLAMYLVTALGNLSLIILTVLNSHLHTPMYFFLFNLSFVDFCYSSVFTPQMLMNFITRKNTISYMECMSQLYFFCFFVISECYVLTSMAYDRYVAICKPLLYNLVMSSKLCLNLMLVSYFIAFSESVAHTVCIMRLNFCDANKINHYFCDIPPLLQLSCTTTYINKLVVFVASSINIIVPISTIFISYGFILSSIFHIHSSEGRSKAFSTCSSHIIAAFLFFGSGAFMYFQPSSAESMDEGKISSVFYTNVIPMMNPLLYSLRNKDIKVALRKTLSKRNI
Method in brief: as §1

UniProt Q8VG64 = molecular target: T5, UniProt Q8VG64
T5 sequence (whole entry): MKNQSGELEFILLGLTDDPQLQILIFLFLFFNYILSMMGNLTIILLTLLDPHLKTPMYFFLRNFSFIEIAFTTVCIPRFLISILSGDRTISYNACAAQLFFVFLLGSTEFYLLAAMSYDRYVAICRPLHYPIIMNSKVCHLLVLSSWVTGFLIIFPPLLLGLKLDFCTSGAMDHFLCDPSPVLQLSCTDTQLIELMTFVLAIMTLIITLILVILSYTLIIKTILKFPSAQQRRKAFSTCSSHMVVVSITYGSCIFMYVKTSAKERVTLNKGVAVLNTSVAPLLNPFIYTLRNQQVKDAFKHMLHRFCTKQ
Method in brief: as §1

UniProt Q8VGB9 = molecular target: T6, UniProt Q8VGB9
T6 sequence (whole entry): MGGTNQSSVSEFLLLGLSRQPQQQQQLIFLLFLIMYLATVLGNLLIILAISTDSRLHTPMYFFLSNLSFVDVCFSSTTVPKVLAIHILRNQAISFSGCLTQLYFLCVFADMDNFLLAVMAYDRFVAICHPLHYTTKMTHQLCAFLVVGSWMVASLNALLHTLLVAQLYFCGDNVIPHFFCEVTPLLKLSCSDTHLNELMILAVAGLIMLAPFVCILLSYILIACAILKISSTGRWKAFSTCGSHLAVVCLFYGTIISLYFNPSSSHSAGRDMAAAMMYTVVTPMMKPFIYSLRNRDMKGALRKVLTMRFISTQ
Method in brief: as §1

UniProt Q8VFQ6 = molecular target: UniProt Q8VFQ6
Method in brief: as §1

UniProt Q8VFZ6 = molecular target: T7, UniProt Q8VFZ6
T7 sequence (whole entry): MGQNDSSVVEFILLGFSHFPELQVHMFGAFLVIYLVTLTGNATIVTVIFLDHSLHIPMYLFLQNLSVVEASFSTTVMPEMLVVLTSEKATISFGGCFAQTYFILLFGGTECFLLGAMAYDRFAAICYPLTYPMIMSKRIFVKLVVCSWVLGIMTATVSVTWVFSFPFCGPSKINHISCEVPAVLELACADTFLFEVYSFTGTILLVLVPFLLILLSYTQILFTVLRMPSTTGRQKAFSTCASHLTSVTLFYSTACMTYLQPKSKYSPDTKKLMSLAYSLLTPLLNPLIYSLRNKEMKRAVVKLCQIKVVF
Method in brief: as §1

UniProt Q8VG22 = molecular target: T8, UniProt Q8VG22
T8 sequence (whole entry): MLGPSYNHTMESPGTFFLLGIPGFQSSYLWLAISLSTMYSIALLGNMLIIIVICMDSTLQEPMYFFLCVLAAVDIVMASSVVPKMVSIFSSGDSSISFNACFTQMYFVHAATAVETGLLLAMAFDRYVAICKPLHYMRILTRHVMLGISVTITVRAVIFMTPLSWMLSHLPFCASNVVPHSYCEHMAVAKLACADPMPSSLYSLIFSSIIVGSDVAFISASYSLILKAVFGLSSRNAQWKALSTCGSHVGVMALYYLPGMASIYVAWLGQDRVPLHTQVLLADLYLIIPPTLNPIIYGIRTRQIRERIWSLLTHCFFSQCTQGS
Method in brief: as §1

UniProt Q8VG49 = molecular target: T9, UniProt Q8VG49
T9 sequence (whole entry): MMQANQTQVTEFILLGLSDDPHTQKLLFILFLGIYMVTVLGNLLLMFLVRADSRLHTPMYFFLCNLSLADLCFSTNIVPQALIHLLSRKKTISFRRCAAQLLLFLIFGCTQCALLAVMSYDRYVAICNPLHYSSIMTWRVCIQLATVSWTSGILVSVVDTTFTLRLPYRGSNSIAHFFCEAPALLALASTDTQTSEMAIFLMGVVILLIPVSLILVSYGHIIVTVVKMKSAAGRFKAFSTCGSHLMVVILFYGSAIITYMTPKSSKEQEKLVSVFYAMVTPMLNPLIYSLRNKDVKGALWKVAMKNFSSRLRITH
Method in brief: as §1

UniProt Q8VG77 = molecular target: T10, UniProt Q8VG77
T10 sequence (whole entry): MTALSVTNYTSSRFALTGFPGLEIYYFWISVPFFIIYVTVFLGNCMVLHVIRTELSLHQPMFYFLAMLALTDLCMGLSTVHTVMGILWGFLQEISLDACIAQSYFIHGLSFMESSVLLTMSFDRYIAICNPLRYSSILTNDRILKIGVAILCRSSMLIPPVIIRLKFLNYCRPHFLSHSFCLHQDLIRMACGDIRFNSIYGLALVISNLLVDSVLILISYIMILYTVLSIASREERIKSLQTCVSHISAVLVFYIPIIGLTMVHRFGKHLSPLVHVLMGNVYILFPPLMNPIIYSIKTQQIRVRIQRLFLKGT
Method in brief: as §1

UniProt Q8VG96 = molecular target: T11, UniProt Q8VG96
T11 sequence (whole entry): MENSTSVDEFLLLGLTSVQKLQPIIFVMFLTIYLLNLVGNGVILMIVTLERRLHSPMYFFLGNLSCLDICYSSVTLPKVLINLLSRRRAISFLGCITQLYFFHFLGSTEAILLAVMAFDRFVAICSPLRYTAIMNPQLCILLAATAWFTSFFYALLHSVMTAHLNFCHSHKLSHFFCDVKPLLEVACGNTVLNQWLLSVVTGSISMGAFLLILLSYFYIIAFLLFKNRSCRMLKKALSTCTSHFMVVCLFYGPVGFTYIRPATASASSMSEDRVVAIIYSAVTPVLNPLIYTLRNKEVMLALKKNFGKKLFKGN
Method in brief: as §1

UniProt Q8VG26 = molecular target: UniProt Q8VG26
Method in brief: as §1

UniProt Q8VG28 = molecular target: UniProt Q8VG28
Method in brief: as §1

Measured: odorant receptor agonist call

UniProt Q8VG26, sequence (Q8VG26 as listed by the source): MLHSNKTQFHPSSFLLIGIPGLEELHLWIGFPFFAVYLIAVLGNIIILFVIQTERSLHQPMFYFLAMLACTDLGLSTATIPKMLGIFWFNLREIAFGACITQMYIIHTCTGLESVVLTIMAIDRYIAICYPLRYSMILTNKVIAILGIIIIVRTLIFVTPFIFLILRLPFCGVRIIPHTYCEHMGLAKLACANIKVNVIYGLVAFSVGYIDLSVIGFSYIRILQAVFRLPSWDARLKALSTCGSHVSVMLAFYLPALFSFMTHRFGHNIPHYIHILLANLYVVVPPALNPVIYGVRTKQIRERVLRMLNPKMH
UniProt Q8VG28, sequence (Q8VG28 as listed by the source): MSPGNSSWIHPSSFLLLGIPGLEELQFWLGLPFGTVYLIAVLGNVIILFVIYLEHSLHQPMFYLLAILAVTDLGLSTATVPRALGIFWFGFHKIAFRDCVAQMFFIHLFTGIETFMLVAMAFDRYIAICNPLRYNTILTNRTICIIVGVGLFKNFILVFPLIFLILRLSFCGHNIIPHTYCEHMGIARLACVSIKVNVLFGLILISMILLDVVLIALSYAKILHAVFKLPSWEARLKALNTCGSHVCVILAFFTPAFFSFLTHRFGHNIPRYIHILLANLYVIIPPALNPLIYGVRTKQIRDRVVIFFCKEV
UniProt Q8VFQ6, sequence (Q8VFQ6 as listed by the source): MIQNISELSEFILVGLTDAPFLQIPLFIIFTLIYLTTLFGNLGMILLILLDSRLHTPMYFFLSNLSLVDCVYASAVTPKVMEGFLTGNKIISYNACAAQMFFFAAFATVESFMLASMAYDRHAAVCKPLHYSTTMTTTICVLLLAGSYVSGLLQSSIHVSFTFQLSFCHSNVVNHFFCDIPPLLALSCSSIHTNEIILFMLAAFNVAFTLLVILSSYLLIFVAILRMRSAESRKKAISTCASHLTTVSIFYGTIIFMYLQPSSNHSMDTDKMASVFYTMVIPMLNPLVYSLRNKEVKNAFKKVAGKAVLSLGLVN

CCCC=O
inactive: UniProt Q8VFP5 | UniProt Q8VG01 | UniProt Q8VG27 | UniProt Q8VG53 | UniProt Q8VG64 | UniProt Q8VGB9

CCOC(=O)C(C)CC (stereo not drawn)
inactive: UniProt Q8VFP5 | UniProt Q8VG01 | UniProt Q8VG27 | UniProt Q8VG53 | UniProt Q8VG64 | UniProt Q8VGB9

CC(=O)OC1(C)CCC23CC1C(C)(C)C2CCC3C (stereo not drawn)
inactive: UniProt Q8VFP5 | UniProt Q8VG01 | UniProt Q8VG27 | UniProt Q8VG53 | UniProt Q8VG64 | UniProt Q8VGB9

C1CCOC1
inactive: UniProt Q8VFP5 | UniProt Q8VG01 | UniProt Q8VG27 | UniProt Q8VG53 | UniProt Q8VG64 | UniProt Q8VGB9

CCCCCCCCCCOC(C)=O
inactive: UniProt Q8VFP5 | UniProt Q8VG01 | UniProt Q8VG53 | UniProt Q8VG64 | UniProt Q8VGB9
active: UniProt Q8VG27

CCCCCCCCCC=CC=O
inactive: UniProt Q8VFP5 | UniProt Q8VG01 | UniProt Q8VG27 | UniProt Q8VG53 | UniProt Q8VG64 | UniProt Q8VGB9

CNc1ccccc1C(=O)OC
inactive: UniProt Q8VFP5 | UniProt Q8VG01 | UniProt Q8VG27 | UniProt Q8VG53 | UniProt Q8VG64 | UniProt Q8VGB9

O=c1ccc2ccccc2o1
inactive: UniProt Q8VFQ6 | UniProt Q8VFZ6 | UniProt Q8VG01 | UniProt Q8VG49 | UniProt Q8VG77
active: UniProt Q8VG22 | UniProt Q8VG96

CCCCCCCC(=O)[O-].[H+]
active: UniProt Q8VG01 | UniProt Q8VG28
inactive: UniProt Q8VFZ6 | UniProt Q8VG22 | UniProt Q8VG26 | UniProt Q8VG49 | UniProt Q8VG77 | UniProt Q8VG96

Cc1ccccc1OC(=O)C(C)C
inactive: UniProt Q8VFP5 | UniProt Q8VG01 | UniProt Q8VG27 | UniProt Q8VG53 | UniProt Q8VG64 | UniProt Q8VGB9

Cc1occc1SSc1ccoc1C
inactive: UniProt Q8VFP5 | UniProt Q8VG01 | UniProt Q8VG27 | UniProt Q8VG53 | UniProt Q8VG64 | UniProt Q8VGB9

CCCCOC(=O)CCC
inactive: UniProt Q8VG26 | UniProt Q8VG28

CCCCCCCCC=CC=O
inactive: UniProt Q8VFP5 | UniProt Q8VG01 | UniProt Q8VG27 | UniProt Q8VG53 | UniProt Q8VG64 | UniProt Q8VGB9

CCCCCCC(=O)[O-].[H+]
inactive: UniProt Q8VFZ6 | UniProt Q8VG22 | UniProt Q8VG26 | UniProt Q8VG28 | UniProt Q8VG49 | UniProt Q8VG77 | UniProt Q8VG96
active: UniProt Q8VG01

CCC(C(=O)O)c1ccccc1 (stereo not drawn)
inactive: UniProt Q8VFZ6 | UniProt Q8VG01 | UniProt Q8VG22 | UniProt Q8VG49 | UniProt Q8VG77 | UniProt Q8VG96

O=C(O)CCCBr
inactive: UniProt Q8VG28

CCCCOC(=O)C(C)OC(=O)CCC (stereo not drawn)
inactive: UniProt Q8VFZ6 | UniProt Q8VG01 | UniProt Q8VG22 | UniProt Q8VG49 | UniProt Q8VG77 | UniProt Q8VG96
